Values after ≈ are worked out from the molar mass of the structure shown.
Columns and labels:
[1] = Microsomal stability in monkey microsomes assessed as parent compound remaining at […] measured after 10 mins; type: ADME, Macaca mulatta, Liver, Microsome; settings: rhesus monkey, read-out: Stabilty
[2] = molecular target: T1, Calcitonin gene-related peptide type 1 receptor (Homo sapiens, UniProt O60894+Q16602); assay: Displacement of [125I]CGRP from human CGRP receptor in human SK-N-MC cells measured after 2 hrs by scintillation counting analysis; type: cell-based
[3] = Microsomal stability in rat microsomes assessed as parent compound remaining at […] measured after 10 mins; type: ADME, Microsome; settings: read-out: Stabilty
[4] = Microsomal stability in human liver microsomes assessed as parent compound remaining at […] measured after 10 mins; type: ADME; settings: read-out: Stabilty
[5] = Cmax in rat at 10 mg/kg, po; type: ADME, organism-based; parameters: route oral, dose 10 mg/kg; settings: in vivo
Method in brief: (§1)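 Rats received a single 10 mg/kg oral dose in 80% PEG400/10% DMAC/10% Tween 80.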

[6] = Cmax in Cynomolgus monkey at 10 mg/kg, po; type: ADME, organism-based, Macaca fascicularis; parameters: route oral, dose 10 mg/kg; settings: in vivo
Callithrix jacchus [7] = assay: Antimigraine activity in human CGRPalpha-induced migraine marmoset model assessed as reduction in facial blood flow at 7 mg/kg, sc administered 30 mins after CGRPalpha stimulation measured after 15 to 105 mins by laser doppler method relative to control; type: functional; parameters: scale not given: the % may be the effect or the level left; settings: time 15-105 min
Method in brief: (§2)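 Marmosets were anesthetized. Facial blood flow was raised by iv hαCGRP (10 µg/kg) given at −30, +15, +60 and +105 min relative to sc antagonist dosing at 0 min. Blood flow was read by laser Doppler flowmetry. Inhibition of the CGRP-induced increase was expressed against the predose vehicle control response at −30 min.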

[8] = molecular target: T1, Calcitonin gene-related peptide type 1 receptor; assay: Antagonist activity against human CGRP receptor in human SK-N-MC cells assessed as inhibition of CGRP-stimulated cAMP production; type: functional, cell-based
[9] = Solubility in phosphate buffer at pH 7 using amorphous form of sample; type: physicochemical
Method in brief: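 Solubility of the amorphous solid was measured in 50 mM phosphate buffer, pH 7.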

Callithrix jacchus [10] = assay: Antimigraine activity in human CGRPalpha-induced migraine marmoset model assessed as reduction in facial blood flow at 7 mg/kg, sc administered 30 mins after CGRPalpha stimulation measured after 15 mins by laser doppler method relative to control; type: functional; parameters: scale not given: the % may be the effect or the level left; settings: 0.25 h; method in brief: as §2
Callithrix jacchus [11] = assay: Antimigraine activity in human CGRPalpha-induced migraine marmoset model assessed as reduction in facial blood flow at 7 mg/kg, sc administered 30 mins after CGRPalpha stimulation measured after 60 mins by laser doppler method relative to control; type: functional; parameters: scale not given: the % may be the effect or the level left; settings: 1 h; method in brief: as §2
Cytochrome P450 3A4 = Cytochrome P450 3A4 (Homo sapiens, UniProt P08684); assay: Time dependent inhibition of CYP3A4 (unknown origin) measured after 30 mins; type: ADME
[12] = Permeability of compound at pH 5.5 by PAMPA assay; type: ADME; settings: read-out: permeability
Callithrix jacchus [13] = assay: Antimigraine activity in human CGRPalpha-induced migraine marmoset model assessed as reduction in facial blood flow at 7 mg/kg, sc administered 30 mins after CGRPalpha stimulation measured after 105 mins by laser doppler method relative to control; type: functional; parameters: scale not given: the % may be the effect or the level left; settings: 1.75 h; method in brief: as §2
[14] = Permeability form basolateral to apical side in human Caco2 cells; type: ADME, cell-based; settings: Caco-2, read-out: permeability
[15] = Total plasma concentration in human CGRPalpha-induced migraine marmoset model at 7 mg/kg, sc measured after 15 to 105 mins; type: ADME, organism-based, Callithrix jacchus; settings: in vivo, time 15-105 min
Method in brief: (§3)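 In anesthetized marmosets given the antagonist sc at 0 min and iv hαCGRP (10 µg/kg) at −30, +15, +60 and +105 min, total plasma levels were taken at the 15, 60 and 105 min postdose test times.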

[16] = Fraction unbound in plasma of human CGRPalpha-induced migraine marmoset model at 7 mg/kg, sc measured after 15 to 105 mins; type: ADME, organism-based, Callithrix jacchus; settings: time 15-105 min
[17] = Permeability form apical to basolateral side in human Caco2 cells; type: ADME, cell-based; settings: Caco-2, read-out: permeability
[18] = Permeability of compound at pH 7.4 by PAMPA assay; type: ADME; settings: read-out: permeability
[19] = Total plasma concentration in human CGRPalpha-induced migraine marmoset model at 3 mg/kg, sc measured after 15 to 105 mins; type: ADME, organism-based, Callithrix jacchus; settings: in vivo, time 15-105 min; method in brief: as §3
Callithrix jacchus [20] = assay: Antimigraine activity in human CGRPalpha-induced migraine marmoset model assessed as reduction in facial blood flow at 3 mg/kg, sc administered 30 mins after CGRPalpha stimulation measured after 15 to 105 mins by laser doppler method relative to control; type: functional; parameters: scale not given: the % may be the effect or the level left; settings: time 15-105 min; method in brief: as §2
[21] = Oral bioavailability in rat at 10 mg/kg; type: ADME, organism-based; settings: in vivo; method in brief: as §1

Cytochrome P450 3A4, sequence (P08684 whole entry): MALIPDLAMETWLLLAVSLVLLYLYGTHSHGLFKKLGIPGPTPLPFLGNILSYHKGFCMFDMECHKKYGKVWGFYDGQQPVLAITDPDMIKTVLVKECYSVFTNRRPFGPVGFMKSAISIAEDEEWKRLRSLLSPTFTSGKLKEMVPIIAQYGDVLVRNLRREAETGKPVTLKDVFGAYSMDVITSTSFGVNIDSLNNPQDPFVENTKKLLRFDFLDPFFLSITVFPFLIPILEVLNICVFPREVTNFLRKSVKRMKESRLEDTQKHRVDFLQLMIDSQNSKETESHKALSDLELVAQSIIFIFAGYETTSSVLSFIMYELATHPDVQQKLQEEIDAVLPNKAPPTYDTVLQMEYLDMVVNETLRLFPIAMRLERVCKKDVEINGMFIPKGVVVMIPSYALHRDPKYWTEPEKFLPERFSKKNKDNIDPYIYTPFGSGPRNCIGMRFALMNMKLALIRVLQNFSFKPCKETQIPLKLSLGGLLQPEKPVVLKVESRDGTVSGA
T1 sequence (Q16602 whole entry, one chain of several): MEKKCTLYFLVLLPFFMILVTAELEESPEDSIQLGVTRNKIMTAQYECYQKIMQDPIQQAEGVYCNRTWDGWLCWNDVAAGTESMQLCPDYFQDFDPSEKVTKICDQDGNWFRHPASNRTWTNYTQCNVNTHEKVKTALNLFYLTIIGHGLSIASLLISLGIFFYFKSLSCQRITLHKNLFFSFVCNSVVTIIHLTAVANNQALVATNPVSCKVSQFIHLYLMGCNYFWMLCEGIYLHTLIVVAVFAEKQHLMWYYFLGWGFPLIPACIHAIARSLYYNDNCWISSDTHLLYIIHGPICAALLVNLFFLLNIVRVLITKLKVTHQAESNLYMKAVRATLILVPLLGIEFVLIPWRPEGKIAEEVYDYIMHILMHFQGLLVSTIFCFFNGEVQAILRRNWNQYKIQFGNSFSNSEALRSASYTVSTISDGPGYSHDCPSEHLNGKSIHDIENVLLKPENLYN

Row | SMILES | remaining at 10 min [1] [%] | Ki [2] [nM] | remaining at 10 min [3] [%] | remaining at 10 min [4] [%] | Cmax [5] [nM] | other results
1 | N#Cc1c[nH]c2c(Cl)cc3c(c12)CN(CC(F)(F)F)C(=O)[C@H](CC(=O)N1CCC(N2CCc4ccccc4NC2=O)CC1)C3 | 26 | 0.06 | 11 | 38 |  | 
2 | NC(=O)c1c[nH]c2c(Cl)cc3c(c12)CN(CC(F)(F)F)C(=O)[C@H](CC(=O)N1CCC(n2c(=O)[nH]c4ncccc42)CC1)C3 | 70 | 0.4 | 80 | 80 |  | 
3 | CCn1c(=O)[nH]c2c(Cl)cc3c(c21)CN(CC(F)(F)F)C(=O)[C@H](CC(=O)N1CCC(N2CCc4ccccc4NC2=O)CC1)C3 | 59 | 0.014 | 22 | 44 | 230 | Cmax [6]: 230 nM; Activity (Callithrix jacchus [7]): 67%; IC50 [8]: 0.09 nM
4 | O=C(C[C@@H]1Cc2cc(Cl)c3[nH]c(=O)n(CC(F)(F)F)c3c2CN(CC(F)(F)F)C1=O)N1CCC(N2CCc3ccccc3NC2=O)CC1 | 87 | 0.02 | 54 | 58 | 270 | solubility [9]: < 1 µg/mL; Activity (Callithrix jacchus [10]): 26%; Activity (Callithrix jacchus [11]): 65%; IC50 (Cytochrome P450 3A4): 8400 nM; Cmax [6]: 87 nM; Papp [12]: 51.3 ×10⁻⁶ cm/s; Activity (Callithrix jacchus [13]): 84%; Papp B→A [14]: 2.4 ×10⁻⁶ cm/s; IC50 [8]: 0.12 nM; concentration [15]: 80 nM; fraction unbound [16]: 0.009; Papp A→B [17]: < 1.5 ×10⁻⁶ cm/s
5 | O=C(C[C@@H]1Cc2cc(Cl)c3[nH]nnc3c2CN(CC(F)(F)F)C1=O)N1CCC(n2c(=O)[nH]c3ncccc32)CC1 | 64 | 0.44 | 90 | 62 |  | 
6 | O=C(C[C@@H]1Cc2cc(Cl)c3c(c2CN(CC(F)(F)F)C1=O)C(F)(F)C(=O)N3)N1CCC(n2c(=O)[nH]c3ncccc32)CC1 | 28 | 0.13 | 82 | 91 | 4 | solubility [9]: 15 µg/mL (≈ 23.9 µM); Activity (Callithrix jacchus [10]): 47%; Activity (Callithrix jacchus [11]): 48%; IC50 (Cytochrome P450 3A4): > 40000 nM; Papp [12]: 9.9 ×10⁻⁶ cm/s; Activity (Callithrix jacchus [13]): 56%; Papp [18]: 8.7 ×10⁻⁶ cm/s; Papp B→A [14]: 25.7 ×10⁻⁶ cm/s; concentration [15]: 140 nM; fraction unbound [16]: 0.054; Papp A→B [17]: < 1.5 ×10⁻⁶ cm/s
7 | O=C(C[C@@H]1Cc2cc(Cl)c3[nH]c(=O)n(CC(F)(F)F)c3c2CN(CC(F)(F)F)C1=O)N1CCC(n2c(=O)[nH]c3ncccc32)CC1 | 41 | 0.026 | 90 | 90 | 3 | solubility [9]: < 1 µg/mL; Papp [12]: 2.8 ×10⁻⁶ cm/s; Papp [18]: 2.3 ×10⁻⁶ cm/s; Papp B→A [14]: 16.5 ×10⁻⁶ cm/s; Papp A→B [17]: < 1.5 ×10⁻⁶ cm/s
8 | N#Cc1c[nH]c2c(Cl)cc3c(c12)CN(CC(F)(F)F)C(=O)[C@H](CC(=O)N1CCC(n2c(=O)[nH]c4ncccc42)CC1)C3 | 7 | 0.06 | 40 | 40 |  | 
9 | Cn1c(=O)[nH]c2c(Cl)cc3c(c21)CN(CC(F)(F)F)C(=O)[C@H](CC(=O)N1CCC(N2CCc4ncccc4NC2=O)CC1)C3 | 100 | 0.043 | 56 | 73 | 11 | 
10 | O=C(C[C@@H]1Cc2cc(Cl)c3[nH]c(=O)oc3c2CN(CC(F)(F)F)C1=O)N1CCC(n2c(=O)[nH]c3ncccc32)CC1 | 63 | 0.12 | 64 | 49 | 36 | 

Further lines, with some results ahead:

Row | remaining at 10 min [1] [%] | Ki [2] [nM] | remaining at 10 min [3] [%] | remaining at 10 min [4] [%] | Cmax [5] [nM] | SMILES | other results
11 | 24 | 0.17 | 7 | 26 |  | O=C(C[C@@H]1Cc2cc(Cl)c3[nH]cnc3c2CN(CC(F)(F)F)C1=O)N1CCC(N2CCc3ccccc3NC2=O)CC1 | 
12 | 75 | 0.015 | 35 | 36 | 96 | Cn1c(=O)[nH]c2c(Cl)cc3c(c21)CN(CC(F)(F)F)C(=O)[C@H](CC(=O)N1CCC(N2CCc4ccccc4NC2=O)CC1)C3 | solubility [9]: < 1 µg/mL; concentration [19]: 40 nM; Activity (Callithrix jacchus [10]): 57%; Activity (Callithrix jacchus [20]): 79%; Activity (Callithrix jacchus [11]): 87%; IC50 (Cytochrome P450 3A4): 8100 nM; Cmax [6]: 35 nM; Activity (Callithrix jacchus [13]): 85%; Papp [18]: 19.2 ×10⁻⁶ cm/s; Papp B→A [14]: 19.6 ×10⁻⁶ cm/s; IC50 [8]: 0.06 nM; concentration [15]: 170 nM; fraction unbound [16]: 0.023; Papp A→B [17]: < 1.5 ×10⁻⁶ cm/s; bioavailability [21]: 1%
13 | 71 | 0.019 | 41 | 60 | 3 | O=C(C[C@@H]1Cc2cc(Cl)c3[nH]c(=O)[nH]c3c2CN(CC(F)(F)F)C1=O)N1CCC(N2CCc3ccccc3NC2=O)CC1 | 
14 | 8.1 | 0.069 | 35 | 22 | 480 | O=C(C[C@@H]1Cc2cc(Cl)c3c(c2CN(CC(F)(F)F)C1=O)C(F)(F)C(=O)N3)N1CCC(N2CCc3ccccc3NC2=O)CC1 | 
15 |  | 0.046 |  |  |  | O=C(C[C@@H]1Cc2cc(Cl)c3[nH]ncc3c2CN(CC(F)(F)F)C1=O)N1CCC(N2CCc3ccccc3NC2=O)CC1 | IC50 (Cytochrome P450 3A4): 100 nM
16 | 1.6 | 0.85 | 0.8 | 0.9 |  | O=C(C[C@@H]1Cc2cc(Cl)c3[nH]ccc3c2CN(CC(F)(F)F)C1=O)N1CCC(N2CCc3ccccc3NC2=O)CC1 | 
